CHOP UPR activ: activators of apoptotic arm of unfolded protein response (CHOP) | CHO-CHOP luciferase reporter, UPR activation, luminescence; percent of tunicamycin response over DMSO baseline | activation, % at 10 µM | 330,000 tested, 0.34% active | AID 449763;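 active = at 10 µM dose, activation of 40% or more, normalized to positive control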
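Dosing – one dose, 10 µM in 0.5% DMSO · System – CHO-CHOP cells, stable luciferase reporter of PERK-eIF2a-CHOP signalling · Input – 500 cells/well · Control set – tunicamycin 10 µg/mL final as positive, DMSO-only wells as negative · Timing – 6 h compound treatment, 37 °C · Measure – % activation vs tunicamycin · Technique – luminescence read with Steady-Glo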
Apaf-1 inh: human Apaf-1 inhibition | O14727 | reconstituted apoptosome caspase-3 activity, DEVD-Rh110 fluorescence | inhibition, % at 20 µM | 330,000 tested, 0.71% active; active = inhibition of at least 40% at 20 µM
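Material: reconstituted apoptosome with Apaf-1, cytochrome c, caspase-9, procaspase-3, dATP / Buffer or medium: pH 7.5 Hepes buffer with CHAPS, BSA, DTT / Also added: cytochrome c with DEVD-Rh110 / Schedule: compound with Apaf-1, dATP, procaspase-3 30 min, then 50 min reaction, room temperature / Technique: rhodamine 110 fluorescence at Ex 480/Em 540 nm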
XBP1 UPR activ: activators of adaptive arm of unfolded protein response (XBP1). CHO-XBP1 luciferase reporter, IRE1-XBP1 UPR activation, luminescence; percent of tunicamycin response, DMSO as zero. activation, % at 20 µM. 330,000 tested, 0.33% active. AID 463104;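 active = versus positive control, 20 µM dose yields 30% or more activation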
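Material: CHO cell line with stable XBP1 luciferase reporter; schedule: 16-18 h cell attachment at 37 °C, then 6 h compound exposure; signal: glow luminescence from Steady-Glo reagent; medium: serum-containing F12 medium, 10% FBS; benchmarks: tunicamycin 10 µg/mL and vehicle-only wells; read-out: percent activation relative to tunicamycin reference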
Mdm2-MdmX inh: inhibitors of human Mdm2/MdmX interaction | SaOS-2 split-luciferase Mdm2/MdmX complementation, luminescence | inhibition, % at 8 µM | 330,000 tested, 3% active;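 active = inhibition of at least 50% at 8 µM in the primary screen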
UBC13 polyUb: blocks human UBC13 polyubiquitin chain formation; P61088; TR-FRET; inhibition, % at 20 µM; 330,000 tested, 0.47% active; in the data active = inhibition above about 45%, passing the limit was not always enough
Target sequence (P61088 whole entry, looked up): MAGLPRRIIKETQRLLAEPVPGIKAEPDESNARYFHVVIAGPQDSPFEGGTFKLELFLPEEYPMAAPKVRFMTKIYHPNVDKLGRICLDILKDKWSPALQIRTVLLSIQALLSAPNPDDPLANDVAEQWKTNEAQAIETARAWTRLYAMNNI
Apaf-1 inh conf2: Apaf-1 inhibition, single-dose confirmed; 1,800 tested, 25% active; shares compounds with Apaf-1 inh; inhibition, % at 20 µM; reconstituted apoptosome, caspase-3 DEVD-Rh110 fluorescence; AID 504614;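 active = mean inhibition of at least 40% at 20 µM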
Rh110 quench: interferes with Rh110 fluorescence, flagging false Apaf-1 inhibitors; shares compounds with Apaf-1 inh; Rh110 fluorescence interference, quenched caspase reaction; activation (fluorescence interference), % at 20 µM; 1,800 tested, under 10 active;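 active = signal rise of 40% or more at 20 µM, treated as a fluorescence artifact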
Apaf1 inh interf: shows fluorescence interference in the Apaf-1 inhibitor assay format; fluorescence interference counterscreen, Apaf-1 assay format; 460 tested, under 10 active; AID 588538; IC50, µM; shares compounds with Apaf-1 inh; call rule not given here
A number is an active result; – = inactive; · = no result shown. In the library only some 4.1% were active in any assay of this set; here they are far more common.

SMILES | CHOP UPR activ | Apaf-1 inh | XBP1 UPR activ | Mdm2-MdmX inh | UBC13 polyUb | Apaf-1 inh conf2 | Rh110 quench | others
O=C(NCCCN1CCc2ccccc2C1)C1CCN(c2nnc(-n3cccc3)s2)CC1 | – | 51.3 | – | – | – | – | –
Cn1cc(CN(CCCN2CCOCC2)C(=S)Nc2cccc(Cl)c2)c2ccccc21 | – | – | – | – | – | · | ·
Cc1cc2ccccc2n1CCNC(=O)C1CCCCC1 | – | 44.2 | – | – | – | – | –
COc1ccc2c(CCNC(=O)Nc3ccccc3)c[nH]c2c1 | – | – | – | – | – | · | ·
COCCN(C(=O)COC(=O)/C=C/c1ccc(C(F)(F)F)cc1)c1c(N)n(Cc2ccccc2)c(=O)[nH]c1=O | – | 44.2 | – | – | – | – | –
CC1=CC(C)(C)N2C(=O)C(=Nc3ccc(O)cc3)c3cccc1c32 | – | 90.2 | – | – | – | – | –
O=C(CCN1C(=O)/C(=C\c2ccccc2)SC1=S)Nc1ccc(C(=O)O)cc1 | – | – | – | – | – | · | ·
CC(C)CCC(C)N=Cc1c(O)n(Cc2ccccc2)c(=O)c2ccccc12 (stereo unspecified) | – | 59.7 | – | – | – | 56.2 | – | Apaf1 inh interf=–
Cc1ccc(-n2nc(C)c3c2OC(N)=C(C#N)C3c2ccoc2)cc1 (stereo unspecified) | – | 81.0 | – | – | – | – | –
CCOc1cc(Br)ccc1S(=O)(=O)NCc1ccccc1 | – | – | – | – | – | · | ·
CCN1CCN(Cc2ccc(NC(=O)c3ccc(C)c(NC(=O)c4ccc5n[nH]nc5c4)c3)cc2C(F)(F)F)CC1 | – | – | – | – | – | · | ·
CCN1CCN(c2cc(C)c3cc(NC(=O)c4cc(OC)cc(OC)c4)ccc3n2)CC1 | – | – | – | – | – | · | ·
Cc1ccc(NC2=C(NC(=O)c3ccccc3)C(=O)c3ccccc3C2=O)cc1Cl | – | 67.3 | – | – | – | 64.4 | – | Apaf1 inh interf=–
Cn1c(=O)n(C)c2cc([N+](=O)[O-])c(N3CCN(CCO)CC3)cc21 | – | – | – | – | – | · | ·
O=C(Cn1cc2c(n1)CCCC2)NCCCN1CCCC1 | – | 41.0 | – | – | – | – | –
Cc1nn(Cc2ccc(Cl)cc2Cl)c(C)c1NC(=O)c1sc2ccccc2c1Cl | – | – | – | – | – | · | ·
O=C1/C(=C/Nc2ccc3c(c2)OCO3)CCc2ccccc21 | – | 45.0 | – | – | – | – | –
NC(=O)c1ccc(NC(=O)COC(=O)c2c[nH]c3ccccc23)cc1 | – | – | – | – | – | · | ·
CC(C)N(Cc1nc(-c2ccccc2)no1)C(=O)CN(C)S(=O)(=O)c1ccccc1 | – | – | – | – | – | · | ·
CC(=O)c1ccc(NC(=O)COC(=O)c2nc(Cl)ccc2Cl)cc1 | – | – | – | – | – | · | ·
CC1(C)C(=O)NCCN1C(=O)CCC(=O)O | – | – | – | – | – | · | ·
CC1(C)CC(=O)C(C(C2=C(O)CC(C)(C)CC2=O)c2ccc(Br)s2)C(=O)C1 (stereo unspecified) | – | – | – | – | – | · | ·
Cc1nn(-c2ccccc2)c2c1C(c1ccccc1)C(C#N)=C(N)O2 (stereo unspecified) | – | 96.5 | – | – | – | – | –
CC(C)(C)OC(=O)NCCc1nnc(SCc2ccccc2Cl)o1 | – | – | – | – | – | · | ·
C=CCn1c(=N)n(CC(=O)c2cccc([N+](=O)[O-])c2)c2ccccc21 | – | – | – | – | – | · | ·
SMILES | CHOP UPR activ | Apaf-1 inh | XBP1 UPR activ | Mdm2-MdmX inh | UBC13 polyUb | Apaf-1 inh conf2 | Rh110 quench | others
CCCn1nc(C(=O)Nc2ccc(-n3cnnn3)cc2)c2ccccc2c1=O | – | 70.6 | – | – | – | – | –
O=C(CC12CC3CC(CC(C3)C1)C2)Nc1nncs1 | – | – | – | – | – | · | ·
O=C(COC(=O)c1cc(Cl)ccc1Cl)NCCN1C(=O)CSC1=O | – | 43.2 | – | – | – | – | –
CCOc1cc(C2C(C(C)=O)=C(O)C(=O)N2CCc2c[nH]c3ccccc23)ccc1O (stereo unspecified) | – | 49.2 | – | – | – | – | –
CC(=O)C1=C(O)C(=O)N(CCc2c[nH]c3ccccc23)C1c1ccco1 (stereo unspecified) | – | 42.9 | – | – | – | – | –
Cc1cccc(COCC(Cc2ccccc2)N2CCN(C(=O)c3ccc(Cl)c(Cl)c3)CCC2=O)c1 (stereo unspecified) | – | – | – | – | – | · | ·
CCCCN=C1NC(=O)C(CC(=O)NCCc2ccc(OC)cc2)S1 (stereo unspecified) | – | – | – | – | – | · | ·
O=[N+]([O-])c1cc2c(cc1C=Nc1ccccc1)OCO2 | – | 47.7 | – | – | – | – | –
CCN(Cc1ccccc1)C(=O)c1cccc(S(=O)(=O)N2CCN(c3ccc(F)cc3)CC2)c1 | – | 42.1 | – | – | – | – | –
COc1ccc2c(c1)CC/C(=C\Nc1ccc3c(c1)OCO3)C2=O | – | 78.1 | – | – | – | 47.4 | – | Apaf1 inh interf=–
C[C@H](NC(=O)c1ccc(C(C)(C)C)cc1)C(=O)N1CCN(C/C=C/c2ccccc2)CC1 | – | 42.7 | – | – | – | – | –
Cc1cccc(C)c1OC(=O)CN(c1ccc(Cl)cc1)S(C)(=O)=O | – | – | – | – | – | · | ·
COC(=O)c1ccccc1-c1ccc(/C=C2\C(=O)N(c3ccccc3)N=C2c2ccccc2)o1 | – | 62.3 | – | – | – | – | –
NS(=O)(=O)c1ccc2c(c1)C1C=CCC1C(C1CC=CCC1)N2 (stereo unspecified) | – | 46.7 | – | – | – | – | –
Cc1cc2c(cc(C(=O)NCc3cccnc3)n2Cc2ccc(Cl)cc2)o1 | – | – | – | – | – | · | ·
COc1ccc(C2CC(=O)N3CN(c4ccc(C)c(Cl)c4)CSC3=C2C#N)cc1 (stereo unspecified) | – | 47.1 | – | – | – | – | –
COc1ccc(N/C=C2\CCc3ccccc3C2=O)cc1 | – | 79.2 | – | – | – | – | –
CCc1ccc(OCC(=O)N/N=C2\CC(=O)c3ccccc32)cc1 | – | 83.6 | – | – | – | 54.1 | – | Apaf1 inh interf=–
O=C1Cc2ccccc2C(=O)N1OCc1ccc(Cl)cc1 | – | 95.3 | – | – | – | – | –
COC(C[C@H]1O[C@@H]1C(=O)[C@H](C)OCc1ccccc1)OC | – | 48.1 | – | – | – | – | –
O=C(CN1CCCc2ccccc21)N/N=C/c1ccccc1 | – | – | – | – | – | · | ·

From PubChem
